Test results from publication PMC8293762 (Slas Discovery, 2021).

Experiments:
HCN4 [1] = molecular target: T1, HCN4 (Homo sapiens, UniProt Q9Y3Q4); assay type: cell-based; conditions: six repetitive hyperpolarization pulses, Fig. 2A,B
T1 sequence (Q9Y3Q4 1-1203): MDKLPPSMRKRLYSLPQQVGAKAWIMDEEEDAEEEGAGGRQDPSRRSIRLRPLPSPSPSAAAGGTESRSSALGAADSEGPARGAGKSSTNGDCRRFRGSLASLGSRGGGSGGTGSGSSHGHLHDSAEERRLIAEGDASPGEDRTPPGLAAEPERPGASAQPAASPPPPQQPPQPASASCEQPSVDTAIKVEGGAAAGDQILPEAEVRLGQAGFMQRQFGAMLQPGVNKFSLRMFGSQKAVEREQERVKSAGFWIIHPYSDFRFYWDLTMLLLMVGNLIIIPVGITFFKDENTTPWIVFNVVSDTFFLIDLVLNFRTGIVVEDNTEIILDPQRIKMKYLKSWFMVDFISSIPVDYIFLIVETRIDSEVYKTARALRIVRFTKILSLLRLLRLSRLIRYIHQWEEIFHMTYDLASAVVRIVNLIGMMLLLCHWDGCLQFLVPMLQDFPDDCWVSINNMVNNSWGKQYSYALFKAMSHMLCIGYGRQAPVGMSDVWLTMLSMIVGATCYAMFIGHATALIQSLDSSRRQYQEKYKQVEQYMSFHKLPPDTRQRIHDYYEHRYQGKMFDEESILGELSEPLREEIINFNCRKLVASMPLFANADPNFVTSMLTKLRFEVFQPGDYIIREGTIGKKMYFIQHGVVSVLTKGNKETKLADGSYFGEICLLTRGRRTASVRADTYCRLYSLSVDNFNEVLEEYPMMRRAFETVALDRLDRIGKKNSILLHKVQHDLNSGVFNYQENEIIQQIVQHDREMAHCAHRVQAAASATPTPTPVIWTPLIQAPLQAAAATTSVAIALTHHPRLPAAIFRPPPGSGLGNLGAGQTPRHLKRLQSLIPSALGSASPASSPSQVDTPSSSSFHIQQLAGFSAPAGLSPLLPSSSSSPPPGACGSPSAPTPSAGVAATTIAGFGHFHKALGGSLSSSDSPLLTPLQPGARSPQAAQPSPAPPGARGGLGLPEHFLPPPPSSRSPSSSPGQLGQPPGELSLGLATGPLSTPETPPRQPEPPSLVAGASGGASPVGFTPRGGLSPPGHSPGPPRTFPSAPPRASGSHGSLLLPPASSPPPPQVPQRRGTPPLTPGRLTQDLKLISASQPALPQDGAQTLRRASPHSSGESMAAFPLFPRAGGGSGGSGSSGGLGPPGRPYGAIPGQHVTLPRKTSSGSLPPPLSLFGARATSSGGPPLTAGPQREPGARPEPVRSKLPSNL

HCN4 [2] = molecular target: T1, HCN4; assay: Random screening of ~16,000 compounds for HCN4 blockade, IonWorks; assay type: cell-based; conditions: six-pulse protocol; blockade traces, Fig. 3C
Outline: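 Human HCN4 (Thr110Ser) stably expressed in CHO-K1 cells, grown at 37 °C, then held at 30 °C for 2−8 days before recording. Perforated-patch (amphotericin B) IonWorks recording, SH mode then PPC mode. Held at −30 mV with a +10 mV leak prepulse, then six hyperpolarizing pulses. Test compound at 30 μM, DMSO 0.3% per well. Current at end of last pulse read before and 5−10 min after addition; percent inhibition from post/pre ratio.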

[3] = test system: isolated rat right atrium; assay: Heart rate in isolated rat right atrium in vitro; conditions: data not shown

Compound | Use dependence of HCN4 blockade according to pulse number (HCN4 [1]) | Use dependence of HCN4 blockade over six pulses (HCN4 [2]) | Effect on heart rate in isolated rat right atrium [3]
COc1cc2c(cc1OC)CC(=O)N(CCCN(C)C[C@H]1Cc3cc(OC)c(OC)cc31)CC2 [Ivabradine] | use-dependent blockade |  | 
COc1cc(Cl)c(S(=O)(=O)N[C@@H](C)C(=O)N2CCC(N3CCCCC3)CC2)cc1Cl [T-478, N-[(2S)-1-([1,4′-bipiperidin]-1′-yl)-1-oxopropan-2-yl]-2,5-dichloro-4-methoxybenzene-1-sulfonamide] |  | use-dependent blockade | reduced heart rate
FC(F)(F)c1cccc(-c2ccc3c(c2)CNCC3)c1 [T-524, 7-[3-(trifluoromethyl)phenyl]-1,2,3,4-tetrahydroisoquinoline] |  | almost the same blockade or even a decreasing blockade over six pulses | reduced heart rate
O=C(c1ccc(-n2cccn2)nc1)N1CCN2C(=O)OC(c3ccccc3)(c3ccccc3)[C@H]2C1 [T-788, (8aR)-1,1-diphenyl-7-[6-(1H-pyrazol-1-yl)pyridine-3-carbonyl]hexahydro-3H-[1,3]oxazolo[3,4-a]pyrazin-3-one] |  | almost the same blockade or even a decreasing blockade over six pulses | reduced heart rate
ZD7288 [reference compound] |  | almost the same blockade or even a decreasing blockade over six pulses | 
